Calls of active or inactive are those of the source. How the calls were made is not given here.
What was measured:
Acinetobacter baumannii [1] = assay: Antibacterial activity against Acinetobacter baumannii ATCC 19606 using iron-replete M9 minimal media after 15 hrs by broth microdilution assay; type: functional, organism-based; conditions: ATCC 19606 = CIP 70.34 = JCM 6841
How it was run: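 ATCC 19606 grown overnight at 30 °C on LB agar, washed twice in dipyridyl-containing M9/casamino acids medium, then diluted to A600 0.0003 in M9 minimal medium with 0.2% casamino acids plus 200 μM FeCl3. Inhibitors from DMSO at 100 μM final, in triplicate. Controls were tetracycline (100 ng/mL) and 1% DMSO. Incubated at 30 °C, A600 measured at 15 h.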

Acinetobacter baumannii [2] = assay: Antibacterial activity against Acinetobacter baumannii ATCC 19606 using iron-deficient M9 minimal media after 15 hrs by broth microdilution assay; type: functional, organism-based; conditions: ATCC 19606 = CIP 70.34 = JCM 6841
How it was run: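 ATCC 19606 grown overnight at 30 °C on LB agar, washed twice and resuspended in M9 minimal medium with 0.2% casamino acids and 200 μM dipyridyl. Inoculated at A600 0.0003 in this medium plus 1 μM FeCl3. Inhibitors from DMSO at 100 μM final, in triplicate. Tetracycline (100 ng/mL) and 1% DMSO as controls. Incubated at 30 °C; A600 read at 15 h.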

[3] = Displacement of Fl-Sal-AMS from Mycobacterium tuberculosis MbtA expressed in Escherichia coli after 30 mins by fluorescence polarization assay
[4] = Displacement of Fl-Sal-AMS from Acinetobacter baumanni BasE expressed in Escherichia coli after 30 mins by fluorescence polarization assay; parameters: species or system Acinetobacter baumannii

Row | SMILES | Activity (Acinetobacter baumannii [1]) | Activity (Acinetobacter baumannii [2]) | Kd [3] | Kd ([4]; read-out: Kd) | Kd [4]
1 | Cc1ccc(-c2cc(C(=O)O)c3cnn(Cc4ccncc4)c3n2)s1 | inactive | inactive | 2.6 µM | 0.0076 µM | 
2 | C=Cc1cc(C(=O)O)c2cnn(Cc3ccncc3)c2n1 | inactive | inactive | > 100 µM | 1.9 µM | 
3 | Cc1cccc(-c2cc(C(=O)O)c3cnn(Cc4ccncc4)c3n2)c1 | inactive | inactive | 7.4 µM | 0.158 µM | 
4 | COc1ccc(Cn2ncc3c(C(=O)O)cc(Nc4ccccc4)nc32)cc1 | inactive | inactive |  | > 100 µM | 
5 | CS(=O)(=O)c1ccc(-c2cc(C(=O)O)c3cnn(Cc4ccncc4)c3n2)cc1 | inactive | inactive |  |  | 
6 | COc1ccc(Cn2ncc3c(C(=O)O)cc(-c4ccccc4)nc32)cc1 | inactive | inactive |  | > 100 µM | 
7 | O=C(O)c1cc(NCCCO)nc2c1cnn2Cc1ccncc1 | inactive | inactive | 97.7 µM | 2.46 µM | 
8 | CCCNC(=O)c1cc(-c2ccccc2)nc2c1cnn2Cc1ccncc1 | inactive | inactive | > 50 µM | 0.249 µM | 
9 | O=C(O)c1cc(-c2ccccc2)nc2[nH]ncc12 | inactive | inactive |  | > 100 µM | 
10 | Cc1ccsc1-c1cc(C(=O)O)c2cnn(Cc3ccncc3)c2n1 | inactive | inactive | 19.2 µM | 0.34 µM | 
11 | O=C(O)c1cc(-c2cccc3cccnc23)nc2c1cnn2Cc1ccncc1 | inactive | inactive | 22.5 µM | 0.776 µM | 
12 | Nc1ccc(-c2cc(C(=O)O)c3cnn(Cc4ccncc4)c3n2)cc1 | inactive | inactive | 4.08 µM | 0.0782 µM | 
13 | CCCCCCCCCCCCCCCCOc1ccc(-c2cc(C(=O)O)c3cnn(Cc4ccncc4)c3n2)cc1 | inactive | inactive |  |  | ND(Insoluble)
14 | O=C(O)c1cc(-c2cccc(Cl)c2)nc2c1cnn2Cc1ccncc1 | inactive | inactive | 4.6 µM | 0.026 µM | 
15 | O=C(O)c1cc(-c2ccc(Cl)nc2)nc2c1cnn2Cc1ccncc1 | inactive | inactive |  |  | 
16 | O=C(O)c1ccc(-c2cc(C(=O)O)c3cnn(Cc4ccncc4)c3n2)cc1 | inactive | inactive | 6.1 µM | 0.776 µM | 
17 | O=C(O)c1cc(-c2ccccc2)nc2c1cnn2Cc1cccnc1 | inactive | inactive |  | > 100 µM | 
18 | CN(C)C(=O)c1cc(-c2ccccc2)nc2c1cnn2Cc1ccncc1 | inactive | inactive | > 50 µM | 0.334 µM | 
19 | CCNC(=O)c1cc(-c2ccccc2)nc2c1cnn2Cc1ccncc1 | inactive | inactive | > 50 µM | 0.908 µM | 

Row | SMILES | Activity (Acinetobacter baumannii [1]) | Activity (Acinetobacter baumannii [2]) | Kd [3] | Kd ([4]; read-out: Kd) | Kd [4]
20 | O=C(O)c1cc(=O)[nH]c2c1cnn2Cc1ccncc1 | inactive | inactive |  | > 100 µM | 
21 | O=C(O)c1cc(-c2ccc3[nH]ccc3c2)nc2c1cnn2Cc1ccncc1 | inactive | inactive | 2.9 µM | 0.0618 µM | 
22 | O=C(O)c1cc(-c2ccc([N+](=O)[O-])cc2)nc2c1cnn2Cc1ccncc1 | inactive | inactive |  |  | 
23 | CN(C)c1ccc(-c2cc(C(=O)O)c3cnn(Cc4ccncc4)c3n2)cc1 | inactive | inactive | 1.7 µM | 0.628 µM | 
24 | COc1cc(-c2cc(C(=O)O)c3cnn(Cc4ccncc4)c3n2)ccc1C(=O)O | inactive | inactive | 49.9 µM | 1.7 µM | 
25 | O=C(O)c1cc(-c2cccc(O)c2)nc2c1cnn2Cc1ccncc1 | inactive | inactive | 7.67 µM | 0.124 µM | 
26 | NC(=O)c1cc(-c2ccccc2)nc2c1cnn2Cc1ccncc1 | inactive | inactive | 8.57 µM | 0.0668 µM | 
27 | CSc1ccc(-c2cc(C(=O)O)c3cnn(Cc4ccncc4)c3n2)cc1 | inactive | inactive |  |  | 
28 | O=C(O)c1cc(-c2ccccc2)nc2c1cnn2Cc1ccccc1 | inactive | inactive |  | > 100 µM | 
29 | O=C(O)c1cc(-c2ccc(F)cc2F)nc2c1cnn2Cc1ccncc1 | inactive | inactive | 8 µM | 0.0426 µM | 
30 | CC(=O)c1ccc(-c2cc(C(=O)O)c3cnn(Cc4ccncc4)c3n2)cc1 | inactive | inactive |  |  | 
31 | CC(=O)c1ccc(-c2cc(C(=O)O)c3cnn(Cc4ccncc4)c3n2)s1 | inactive | inactive |  |  | 
32 | Cc1ccc(-c2cc(C(=O)O)c3cnn(Cc4ccncc4)c3n2)cc1 | inactive | inactive | 1.44 µM | 0.212 µM | 
33 | O=C(O)c1cc(-c2cncc3ccccc23)nc2c1cnn2Cc1ccncc1 | inactive | inactive | > 100 µM | 7.73 µM | 
34 | O=C(O)c1cc(-c2ccccc2Cl)nc2c1cnn2Cc1ccncc1 | inactive | inactive | > 100 µM | 2.48 µM | 
35 | Nc1cc(-c2ccccc2)nc2c1cnn2Cc1ccncc1 | inactive | inactive | 36.4 µM | 0.2 µM | 
36 | O=C(O)c1cc(-c2cccs2)nc2c1cnn2Cc1ccncc1 | inactive | inactive | 6.68 µM | 0.443 µM | 
37 | O=C(O)c1cc(-c2ccc(C(F)(F)F)cc2)nc2c1cnn2Cc1ccncc1 | inactive | inactive |  |  | 
38 | Cc1csc(-c2cc(C(=O)O)c3cnn(Cc4ccncc4)c3n2)c1 | inactive | inactive | 2.54 µM | 0.0869 µM | 

Row | SMILES | Activity (Acinetobacter baumannii [1]) | Activity (Acinetobacter baumannii [2]) | Kd [3] | Kd ([4]; read-out: Kd) | Kd [4]
39 | O=C(O)c1cc(-c2cncnc2)nc2c1cnn2Cc1ccncc1 | inactive | inactive | 13.6 µM | 0.583 µM | 
40 | CCn1ncc2c(C(=O)O)cc(-c3ccccc3)nc21 | inactive | inactive |  | > 500 µM | 
41 | O=C(O)c1cc(-c2ccc(-c3ccccc3)cc2)nc2c1cnn2Cc1ccncc1 | inactive | inactive | 3.5 µM | 0.125 µM | 
42 | O=C(O)c1cc(N2CCOCC2)nc2c1cnn2Cc1ccncc1 | inactive | inactive | 29.1 µM | 1.45 µM | 
43 | O=C(O)c1cc(-c2ccccc2-c2ccccc2Cl)nc2c1cnn2Cc1ccncc1 | inactive | inactive | > 50 µM | 19.7 µM | 
44 | O=C(O)c1cc(-c2ccc(F)cc2)nc2c1cnn2Cc1ccncc1 | inactive | inactive | 1.89 µM | 0.028 µM | 
45 | O=C(O)c1cc(-c2ccccc2)cc2c1cnn2Cc1ccncc1 | inactive | inactive | 27.6 µM | 0.0848 µM | 
46 | C#Cc1cc(C(=O)O)c2cnn(Cc3ccncc3)c2n1 | inactive | inactive | 18.5 µM | 2.04 µM | 
47 | O=C(O)c1cc(-c2ccc(-c3ccc(Br)cc3)cc2)nc2c1cnn2Cc1ccncc1 | inactive | inactive | 19.7 µM | 0.181 µM | 
48 | COc1ccc(COc2ccc(-c3cc(C(=O)O)c4cnn(Cc5ccncc5)c4n3)cc2)cc1 | inactive | inactive | 5.8 µM | 0.0445 µM | 
49 | O=C(O)c1cc(-c2ccc(Br)cc2)nc2c1cnn2Cc1ccncc1 | inactive | inactive |  |  | 
50 | O=C(O)c1cc(-c2cc3ccccc3s2)nc2c1cnn2Cc1ccncc1 | inactive | inactive |  |  | 
51 | O=c1cc(-c2ccccc2)[nH]c2c1cnn2Cc1ccncc1 | inactive | inactive |  | > 100 µM | 
52 | N#Cc1ccc(-c2cc(C(=O)O)c3cnn(Cc4ccncc4)c3n2)cc1 | inactive | inactive |  |  | 
53 | O=C(O)c1cc(-c2ccccc2)nc2c1cnn2Cc1ccco1 | inactive | inactive |  | > 100 µM | 
54 | CC(C)n1ncc2c(C(=O)O)cc(-c3ccccc3)nc21 | inactive | inactive |  | > 500 µM | 
55 | O=C(O)c1ccc(-c2cc(C(=O)O)c3cnn(Cc4ccncc4)c3n2)cc1O | inactive | inactive |  |  | 
56 | O=C(O)c1cc(-c2ccc(Cl)cc2)nc2c1cnn2Cc1ccncc1 | inactive | inactive |  |  | 
57 | O=C(O)c1cc(-c2ccc(-c3ccc(Cl)nc3)nc2)nc2c1cnn2Cc1ccncc1 | inactive | inactive |  |  | 

— ChEMBL document CHEMBL2321876
